# ChEMBL document CHEMBL4145443, “Synthesis, β-hematin inhibition studies and antimalarial evaluation of new dehydroxy isoquine derivatives against Plasmodium berghei: A promising antimalarial agent” (Eur J Med Chem, 2018)
# Assays:
# Plasmodium berghei [1] = assay: Antimalarial activity against Plasmodium berghei ANKA infected in Balb/c mouse assessed as mouse survival time at 25 mg/kg, ip qd administered for 4 days starting from 2 hrs post infection (reference value: 6.8 +/- 0.7day); type: functional
# Summary of the method: (§1)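 Male Balb-C mice (18-22 g, n=6 per group) infected i.v. via caudal vein with 10^6 P. berghei-infected RBC. Treatment started 2 h post-infection, once daily i.p. for 4 days. Compounds dissolved in DMSO (0.1 M stock), diluted with 2% Saline-Tween 20. Saline-treated controls. Survival time recorded relative to saline group. Parasitemia by Giemsa-stained smears at day 4. Mean±SD.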
# [2] = Inhibition of acetate buffer-initiated beta-hematin polymerization measured after 48 hrs
# Summary of the method: (§2)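 Hemin chloride (4 mM in DMSO) was dispensed into plates with compound in DMSO (50-5 µM), in triplicate. Water or DMSO served as controls. Reaction was started with 0.2 M acetate buffer, pH 4.4, and run at 37 °C for 48 h. The pellet was centrifuged, washed twice with DMSO, dissolved in 0.2 N NaOH, diluted 1:2 in 0.1 N NaOH and read at 405 nm as % inhibition.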
# [3] = Hemolytic activity in human RBC after 45 mins by spectrophotometric method; type: ADME, cell-based, Erythrocyte; conditions: red blood cells (erythrocytes)
# Summary of the method: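 Human RBCs from 50% Alsever's solution were spun at 800g for 10 min and washed three times in saline. Compounds (5-5000 µM) were incubated with a 2% final RBC suspension at 37°C for 45 min. Released haemoglobin was read at 550 nm, with water as the 100% lysis control and saline as the negative control. Result given as the concentration lysing half the RBCs.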
# Plasmodium berghei [4] = assay: Antimalarial activity against Plasmodium berghei ANKA infected in Balb/c mouse assessed as parasitemia at 25 mg/kg, ip qd administered for 4 days starting from 2 hrs post infection by Giemsa staining based microscopic method (reference value: 65.2 +/- 2.58%); type: functional
# [5] = Inhibition of acetate buffer-initiated beta-hematin polymerization at 50 uM measured after 48 hrs relative to control; summary of the method: as §2
# [6] = Cytotoxicity against mouse peritoneal macrophages assessed as growth inhibition after 48 hrs by MTT assay; type: cell-based, Peritoneal macrophage; conditions: read-out: LD50
# Summary of the method: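 Murine peritoneal macrophages plated at 5 × 10^4 cells/well in DMEM with 5 mM L-glutamine, 10% FBS and antibiotics, then incubated overnight at 5% CO2. Compounds added at varied concentrations in duplicate wells, 48 h further incubation. Viability read by MTT reduction as % of untreated controls. LD50 taken by non-linear regression of % viability vs log concentration.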
# Plasmodium berghei [7] = assay: Antimalarial activity against Plasmodium berghei ANKA infected in Balb/c mouse assessed as mouse survival time at 20 mg/kg, ip qd administered for 4 days starting from 2 hrs post infection (reference value: 6.8 +/- 0.7day); type: functional; summary of the method: as §1
# Plasmodium berghei [8] = assay: Antimalarial activity against Plasmodium berghei ANKA infected in Balb/c mouse assessed as parasitemia at 20 mg/kg, ip qd administered for 4 days starting from 2 hrs post infection by Giemsa staining based microscopic method (reference value: 65.2 +/- 2.58%); type: functional
SMILES,Time (Plasmodium berghei [1]) [days],IC50 [2] [µM],HC50 at 0.75 h [3] [mM],Activity (Plasmodium berghei [4]) [%],inhibition [5] [%],CC50 at 48 h [6] [µM],Time (Plasmodium berghei [7]) [days],Activity (Plasmodium berghei [8]) [%]
CCN(CC)CCCC(C)Nc1ccnc2cc(Cl)ccc12 (stereo unspecified) [CHLOROQUINE],29.4,1.48,> 1.5,0.6,98.6,,,
Clc1ccc2c(Nc3ccc(CN4CCOCC4)cc3)ccnc2c1,,> 50,0.591,,5.17,36.2,,
CCN(CC)Cc1ccc(Nc2ccnc3cc(Cl)ccc23)cc1,,1.78,2.92,,98.2,42.4,24.9,3.8
CC(C)(C)NCc1ccc(Nc2ccnc3cc(Cl)ccc23)cc1.Cl,,1.66,1.49,,98.6,47.1,25.8,4
